Experimental data from ChEMBL document CHEMBL5512639, “Insights from structure-activity relationships and the binding mode of peptidic α-ketoamide inhibitors of the malaria drug target subtilisin-like SUB1” (Eur J Med Chem, 2024).
Calls of active or inactive are those of the source. The rule behind the calls is not given here. Numbered stars: 1 amine (or outer) side, 2 acyl side, 3 side chain; on linkers, the order of the positions; unused ones are H or OH. Square brackets hold non-standard residues; d marks the D form. Peptide text beside a SMILES is read from it. Gly(cPent) = N[C@H](C(=O)O)C1CCCC1; X1 = C[C@H](N[*:1])C(=O)C(=O)[*:2]

What was measured:
[1] = Inhibition of full length recombinant Plasmodium vivax SUB1 expressed in Drosophila S2 cells using Dabsyl-KLVGADDV-SLA-EDANS as substrate measured every 2 mins for 1 hr by FRET assay
[2] = target: T1, Subtilisin-like protease 1 (Plasmodium falciparum, UniProt O61142); assay: Inhibition of full length recombinant Plasmodium falciparum SUB1 using Dabsyl-KLVSADNIDIS-EDANS as substrate measured every 2 mins for 1 hr by FRET assay
T1 sequence (O61142 whole entry): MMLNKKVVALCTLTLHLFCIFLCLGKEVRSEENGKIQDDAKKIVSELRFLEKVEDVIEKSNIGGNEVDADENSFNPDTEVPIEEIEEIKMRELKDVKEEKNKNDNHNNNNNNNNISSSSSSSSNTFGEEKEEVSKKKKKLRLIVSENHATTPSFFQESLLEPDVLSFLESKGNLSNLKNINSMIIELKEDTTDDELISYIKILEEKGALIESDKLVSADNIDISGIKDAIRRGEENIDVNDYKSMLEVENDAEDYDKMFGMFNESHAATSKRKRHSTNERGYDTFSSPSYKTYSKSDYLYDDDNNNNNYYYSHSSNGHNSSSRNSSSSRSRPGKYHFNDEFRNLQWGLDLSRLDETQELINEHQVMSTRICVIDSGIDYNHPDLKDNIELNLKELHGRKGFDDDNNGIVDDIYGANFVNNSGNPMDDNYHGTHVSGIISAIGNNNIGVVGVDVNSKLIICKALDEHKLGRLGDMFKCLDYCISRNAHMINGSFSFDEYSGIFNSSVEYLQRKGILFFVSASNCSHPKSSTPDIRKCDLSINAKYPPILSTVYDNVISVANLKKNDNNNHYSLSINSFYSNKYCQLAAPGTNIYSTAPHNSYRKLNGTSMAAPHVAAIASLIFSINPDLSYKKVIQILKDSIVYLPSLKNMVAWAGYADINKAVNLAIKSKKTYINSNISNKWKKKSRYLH

[3] = tested on: Plasmodium falciparum; assay: Antiparasitic activity against Plasmodium falciparum infected in human Erythrocyte assessed as inhibition of merozoite egress from human Erythrocyte at 100 uM measured for 8 hrs by flow cytometry analysis relative to control; type: functional
Summary of the method: (§1)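 P. falciparum cultured in human RBCs, RPMI 1640 with 25 mM HEPES, 2.5% Albumax II, 100 μM hypoxanthine, 37 °C, 5% O2/5% CO2. Sorbitol-synchronized, plasmion-enriched late schizonts at 2% hematocrit, 1% parasitemia exposed to compound for 8 h. Fixed in glutaraldehyde, permeabilized, RNase-treated, stained with YOYO-1. Ring parasitemia by flow cytometry (100,000 events) vs DMSO. Triplicate; IC50 from 16 concentrations, 180 to 0.8 μM.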

[4] = Selectivity ratio of IC50 for inhibition of full length recombinant Plasmodium vivax SUB1 expressed in Drosophila S2 cells using Dabsyl-KLVGADDV-SLA-EDANS as substrate to IC50 for inhibition of full length recombinant Plasmodium falciparum SUB1 using Dabsyl-KLVSADNIDIS-EDANS as substrate
[5] = species: Sus scrofa; assay: Inhibition of porcine Pancreas trypsin using Nalpha-benzoyl-L-arginine-p-nitroanilide hydrochloride preincubated with compound for 15 mins followed by substrate addition and measured after 1 hr; conditions: time 75.0 min
Summary of the method: (§2)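 Enzyme in 100 mM Tris-HCl pH 8.0, 20 mM CaCl2: trypsin 5 μg/mL, chymotrypsin 0.5 μg/mL or elastase 5 μg/mL. Mixed with compound (2 μL of 10 mM stock into 98 μL) and preincubated 15 min. p-Nitroanilide substrate then added to 1 mM final. Absorbance at 405 nm followed for 1 h; DMSO and 2 mM PMSF as controls; triplicate.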

[6] = species: Bos taurus; assay: Inhibition of bovine Pancreas chymotrypsin using Nalpha-succinyl-Ala-Ala-Pro-phe-p-nitroanilide preincubated with compound for 15 mins followed by substrate addition and measured after 1 hr; conditions: time 75.0 min; summary of the method: as §2
[7] = species: Sus scrofa; assay: Inhibition of porcine Pancreas elastase using Nalpha-succinyl-Ala-Ala-Ala-p-nitroanilide preincubated with compound for 15 mins followed by substrate addition and measured after 1 hr relative to control; conditions: time 75.0 min; summary of the method: as §2
[8] = Inhibition of porcine Pancreas elastase using Nalpha-succinyl-Ala-Ala-Ala-p-nitroanilide preincubated with compound for 15 mins followed by substrate addition and measured after 1 hr; set-up: species or system Sus scrofa; summary of the method: as §2
[9] = Selectivity ratio, ratio of IC50 for porcine Pancreas elastase to IC50 for Plasmodium vivax SUB1
[10] = Selectivity ratio, ratio of IC50 for porcine Pancreas elastase to IC50 for Plasmodium falciparum SUB1
[11] = Inhibition of elastase (unknown origin); set-up: species or system Homo sapiens
[12] = Metabolic stability in human serum measured after 24 hrs by LC-MS analysis; type: ADME, cell-free; conditions: read-out: Stability
Summary of the method: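 Pooled human serum prewarmed 20 min at 37 °C; peptide added to 0.6 mM final. Aliquots taken over 0-24 h and proteins precipitated with MeCN/H2O/formic acid. Supernatant lyophilized and analysed by LC-SWATH-MS. Intact peak area expressed as % of the 0 h value. Two independent experiments in duplicate, mean ± SEM.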

[13] = tested on: Subtilisin-like protease 1 (Plasmodium vivax); assay: Binding affinity to Plasmodium vivax SUB1 using Dabsyl-KLVGADDV-SLA-EDANS as substrate using catalytic domain assessed as bound half life by jump dilution assay
[14] = tested on: Subtilisin-like protease 1 (Plasmodium vivax); assay: Binding affinity to Plasmodium vivax SUB1 catalytic domain assessed as thermal stabilization by measuring change in melting temperature by differential scanning fluorimetry
[15] = tested on: Subtilisin-like protease 1 (Plasmodium vivax); assay: Binding affinity to Plasmodium vivax SUB1 using Dabsyl-KLVGADDV-SLA-EDANS as substrate using catalytic domain assessed as dissociation constant (Koff) by jump dilution assay
[16] = tested on: Plasmodium falciparum; assay: Antiparasitic activity against Plasmodium falciparum infected in human Erythrocyte assessed as inhibition of merozoite egress from human Erythrocyte measured for 8 hrs by flow cytometry analysis; type: functional, organism-based; summary of the method: as §1
[17] = tested on: Plasmodium falciparum; assay: Antiparasitic activity against Plasmodium falciparum infected in human Erythrocyte assessed as inhibition of merozoite egress from human Erythrocyte at 25 uM measured for 8 hrs by flow cytometry analysis relative to control; type: functional; summary of the method: as §1
[18] = tested on: Plasmodium falciparum; assay: Antiparasitic activity against synchronous parasite Plasmodium falciparum infected in human Erythrocyte at 100 uM incubated for 28 hrs followed by compound washout and measured after 38 hrs; type: functional
Summary of the method: (§3)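 Trophogony off-target check: synchronous 0-3 h post-invasion rings (2% hematocrit, 1% parasitemia) exposed to compound or matched DMSO (1% or 0.25% final) for 28 h. Cells then washed and recultured without compound for 38 h. Parasitemia read by YOYO-1 flow cytometry; growth inhibition expressed relative to DMSO.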

[19] = tested on: Plasmodium falciparum; assay: Antiparasitic activity against synchronous parasite Plasmodium falciparum infected in human Erythrocyte at 25 uM incubated for 28 hrs followed by compound washout and measured after 38 hrs; type: functional; summary of the method: as §3
[20] = (§4) Selectivity index, ratio of INH for antiparasitic activity against Plasmodium falciparum infected in human Erythrocyte assessed as inhibition of merozoite egress from human Erythrocyte at 25 uM to INH for antiparasitic activity against synchronous parasite Plasmodium falciparum infected in human Erythrocyte at 25 uM; type: functional
Summary of the method: (§5)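 SI = 1 − (% trophogony inhibition / % T0-T8 egress inhibition), each at the same concentration. Trophogony arm: 0-3 h rings, 28 h exposure, washout, 38 h regrowth. Egress arm: late schizonts, 8 h exposure. Both read as parasitemia by flow cytometry vs DMSO.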

[21] = as §4, with “100” for “25”; type: functional; summary of the method: as §5

Compound: C=CCOC(=O)CC[C@H](NC(=O)[C@H](CC(=O)O)NC(=O)C(=O)[C@H](C)NC(=O)[C@H](C)NC(=O)[C@@H](NC(=O)[C@@H](NC(C)=O)C1CCCC1)[C@@H](C)O)C(N)=O
- IC50 [1]: 0.05 µM
- IC50 [2]: 0.57 µM
- inhibition at 100 µM [3]: 37%
- Ratio IC50 [4]: 9
- inhibition [5]: inactive
- inhibition [6]: inactive
- inhibition [7]: Active
- IC50 [8]: 36 µM
- Ratio IC50 [9]: 720
- Ratio IC50 [10]: 63
- IC50 [11]: 0.82 µM
- remaining at 24 h [12]: ~95%
- T1/2 [13]: 30 min
- ΔTm [14]: 14.3 °C
- K [15]: 0.023 min⁻¹

Compound: CC(=O)N[C@H](C(=O)N[C@H](C(=O)N[C@@H](C)C(=O)N[C@@H](C)C(=O)C(=O)N[C@@H](CC(=O)O)C(=O)N[C@H](C(N)=O)C1CCCC1)[C@@H](C)O)C1CCCC1 (Ac-[Gly(cPent)]TA[X1]D[Gly(cPent)]-NH2)
- IC50 [1]: 0.012 µM
- IC50 [2]: 0.01 µM
- IC50 [16]: 22.6 µM
- inhibition at 100 µM [3]: 100%
- inhibition at 25 µM [17]: 60%
- Activity [18]: 6%
- Activity [19]: 0%
- Selectivity Index [20]: 1
- Selectivity Index [21]: 0.94
- ΔTm [14]: 12.7 °C
